The source made the active and inactive calls. The rule behind the calls is not given here.
Legend:
Format in all cases: cell-based
[1] = molecular target: T1, Neuronal acetylcholine receptor subunit alpha-7 (Homo sapiens, UniProt P36544); experiment: Allosteric agonist activity at human alpha7 nAChR expressed in Xenopus oocytes after 20 secs by two-electrode voltage clamp method
Outline: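 Human α7 nAChR in Xenopus oocytes under two-electrode voltage clamp. Control applications of 60 μM ACh come first, then a standard 20-second drug application over a range of concentrations. Net-charge response is normalized to the mean of the two initial ACh controls. At least four oocytes per condition. EC50 is taken from the concentration-response curve.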

[2] = molecular target: T1, Neuronal acetylcholine receptor subunit alpha-7; experiment: Allosteric agonist activity at human alpha7 nAChR expressed in Xenopus oocytes at 10 uM measured over 120 secs by two-electrode voltage clamp method
Outline: (§1)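 Xenopus oocytes expressing human α7 receive control 60 μM ACh, then 10 μM drug alone or with 10 μM of the other enantiomer. Pre-incubation is 30 s or 5 min, followed by ACh to assess potentiation. Responses are measured over a 120-second interval from the start of drug application. Potentiation is followed over 20 minutes. Two-electrode voltage clamp.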

[3] = molecular target: T1, Neuronal acetylcholine receptor subunit alpha-7; experiment: Positive allosteric modulation of human alpha7 nAChR expressed in Xenopus oocytes assessed as potentiation of ACh-induced response at 30 uM measured over 5 mins by two-electrode voltage clamp method in presence of choline
Outline: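 α7-expressing Xenopus oocytes get control 60 μM ACh applications, then 300 μM choline together with 30 μM drug (racemate or single enantiomer). Potentiation is measured by two-electrode voltage clamp and normalized to the initial ACh controls.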

[4] = molecular target: T1, Neuronal acetylcholine receptor subunit alpha-7; experiment: Positive allosteric modulation of human alpha7 nAChR expressed in Xenopus oocytes assessed as potentiation of ACh-induced response after 20 secs by two-electrode voltage clamp method
[5] = molecular target: T1, Neuronal acetylcholine receptor subunit alpha-7; experiment: Positive allosteric modulation of human alpha7 nAChR expressed in Xenopus oocytes assessed as potentiation of ACh-induced response at 10 uM treated 4 mins prior to ACh addition by two-electrode voltage clamp method
[6] = molecular target: T1, Neuronal acetylcholine receptor subunit alpha-7; experiment: Positive allosteric modulation of human alpha7 nAChR expressed in Xenopus oocytes assessed as potentiation of ACh-induced response at 10 uM preincubated for 5 mins measured over 20 mins by two-electrode voltage clamp method; outline: as §1
[7] = molecular target: T1, Neuronal acetylcholine receptor subunit alpha-7; experiment: Allosteric agonist activity at human alpha7 nAChR expressed in Xenopus oocytes at 10 uM preincubated for 5 mins by two-electrode voltage clamp method; outline: as §1
[8] = molecular target: T1, Neuronal acetylcholine receptor subunit alpha-7; experiment: Positive allosteric modulation of human alpha7 nAChR expressed in Xenopus oocytes assessed as potentiation of ACh-induced response at 10 uM measured over 120 secs by two-electrode voltage clamp method
[9] = molecular target: T1, Neuronal acetylcholine receptor subunit alpha-7; experiment: Potency index, ratio of ACh EC50 to compound EC50 for human alpha7 nAChR expressed in Xenopus oocytes
[10] = molecular target: T1, Neuronal acetylcholine receptor subunit alpha-7; experiment: Agonist activity at human alpha7 nAChR expressed in Xenopus oocytes at 60 uM after 5 mins by two-electrode voltage clamp method relative to ACh

T1 sequence (P36544 whole entry): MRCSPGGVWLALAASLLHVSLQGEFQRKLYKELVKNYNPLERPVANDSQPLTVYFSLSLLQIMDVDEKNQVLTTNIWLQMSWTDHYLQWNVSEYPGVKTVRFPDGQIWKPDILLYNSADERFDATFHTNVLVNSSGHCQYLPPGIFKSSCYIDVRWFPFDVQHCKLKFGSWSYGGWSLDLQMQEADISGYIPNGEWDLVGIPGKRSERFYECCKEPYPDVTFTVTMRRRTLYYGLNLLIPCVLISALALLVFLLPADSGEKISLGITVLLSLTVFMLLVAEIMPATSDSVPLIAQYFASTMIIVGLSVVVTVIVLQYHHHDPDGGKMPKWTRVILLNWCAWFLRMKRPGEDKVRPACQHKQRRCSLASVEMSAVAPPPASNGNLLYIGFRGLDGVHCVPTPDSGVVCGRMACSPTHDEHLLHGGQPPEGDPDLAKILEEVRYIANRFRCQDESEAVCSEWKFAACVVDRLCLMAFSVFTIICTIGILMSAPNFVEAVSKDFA

| EC50 [1] [µM] | Activity [2] | Activity [3] | Activity [4] | Activity [5] | Activity [6] | Activity [7] | Activity [8] | Ratio EC50 [9] | fold change (FC) [10] | Structure (SMILES) |
| --- | --- | --- | --- | --- | --- | --- | --- | --- | --- | --- |
| 28 | Active | Active | Dose-dependent effect | Active | Active | Active |  |  |  | NS(=O)(=O)c1ccc2c(c1)[C@H]1C=CC[C@H]1[C@@H](c1ccc(Br)cc1)N2 |
|  | inactive |  |  |  |  |  | inactive |  |  | NS(=O)(=O)c1ccc2c(c1)[C@@H]1C=CC[C@@H]1[C@H](c1ccc(Br)cc1)N2 |
|  |  | Active |  |  |  |  |  | 8 | 45 | NS(=O)(=O)c1ccc2c(c1)[C@H]1C=CC[C@H]1C(c1ccc(Br)cc1)N2 (mixture of isomers) |

Reference: ChEMBL document CHEMBL3085762, “Expeditious synthesis, enantiomeric resolution, and enantiomer functional characterization of (4-(4-bromophenyl)-3a,4,5,9b-tetrahydro-3H-cyclopenta[c]quinoline-8-sulfonamide (4BP-TQS): an allosteric agonist-positive allosteric modulator of α7 nicotinic acetylcholine receptors” (J Med Chem, 2013)
